Three compounds from ChEMBL document CHEMBL1127424, “7-azetidinylquinolones as antibacterial agents. 2. Synthesis and biological activity of 7-(2,3-disubstituted-1-azetidinyl)-4-oxoquinoline- and -1,8-naphthyridine-3-carboxylic acids. Properties and structure-activity relationships of quinolones with an azetidine moiety” (J Med Chem, 1994) can be followed below.

One data set deals with Bacillus cereus. Kind of data set: In vitro minimum inhibitory concentration for Bacillus cereus ATCC 11778. The data set is classed as functional. An outline of the steps:
(§1)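 Serial 2-fold agar dilution in Mueller Hinton medium, run alongside a reference quinolone. Inoculum adjusted to 10⁸ cfu/mL; compound range 0.007–16 μg/mL.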

The test system of a further data set is Pseudomonas aeruginosa. Kind of data set: In vitro minimum inhibitory concentration for Pseudomonas aeruginosa ATCC 10145. The data set is classed as functional. A digest of the protocol: as §1
Data set [1] has as its system Mus musculus. In words: Evaluation of efficacy on systemic infections Pseudomonas aeruginosa HS-116, after oral administration in mice. The data set is classed as functional. An outline of the steps:
(§2)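 Single oral dose given immediately after infection, one of four doses per group, chosen from in vitro activity. Survival scored after one week. ED50 (total mg/kg protecting 50%) interpolated from survival rates.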

In data set [2] the test system is Mus musculus. Kind of data set: Evaluation of efficacy on systemic infections Staphylococcus aureus HS-93, after oral administration in mice. Format: functional. A digest of the protocol:
as §2

Data set [3] has as its system Enterococcus faecalis. Kind of data set: microbe, parasite or virus in culture. The settings on record: ATCC 10541.
Data set [4] has as its system Staphylococcus epidermidis. In words: In vitro minimum inhibitory concentration for Staphylococcus epidermidis ATCC 155-1. Format: functional. An outline of the steps: as §1
The nature of data set [5]: AUC (0-4 hr) ug/ml/h. The data set is classed as ADME, cell-free. Set-up: time < 4 hr. The settings on record: plasma. A digest of the protocol:
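Mice dosed once orally at 50 mg/kg; blood taken from groups of six mice at 0.5, 1, 2 and 4 h. Serum drug assayed by disk agar diffusion bioassay (Bacillus subtilis ATCC 6633 on Seed Agar, 37 °C, 18 h), giving total activity.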

The subject of the next data set is Morganella morganii. Kind of data set: In vitro minimum inhibitory concentration for Morganella morganii ATCC 8019. Format: functional. A digest of the protocol:
as §1

The subject of data set [6] is Mus musculus. In words: Evaluation of efficacy on systemic infections Escherichia coli HM-42, after oral administration in mice. Format: functional. An outline of the steps: as §2
The subject of another data set is Staphylococcus aureus. Kind of data set: In vitro minimum inhibitory concentration for Staphylococcus aureus ATCC 25178. The data set is classed as functional. An outline of the steps: as §1
The next data set relates to Proteus vulgaris. In words: In vitro minimum inhibitory concentration for Proteus vulgaris ATCC 8427. The data set is classed as functional. A digest of the protocol:
as §1

A further data set deals with Bacillus subtilis. In words: In vitro minimum inhibitory concentration for Bacillus subtilis ATCC 6633. The data set is classed as functional. An outline of the steps:
as §1

Data set [7] in a line: HPLC capacity factor (k'). Format: ADME. An outline of the steps:
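Ion-pair reversed-phase HPLC on ODS-2 (10 μm) at 45 °C. Mobile phase: 10 mM sodium heptanesulfonate plus 50 mM KH2PO4 (pH 3.5)–methanol 45:55, 1 mL/min. Samples at 100 μg/mL in DMF, injected in duplicate, UV 280 nm. k' = (tR − t0)/t0.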

For a further data set, the system named is Klebsiella pneumoniae. Kind of data set: In vitro minimum inhibitory concentration to inhibit Klebsiella pneumoniae ATCC 10031. The data set is classed as functional. An outline of the steps: as §1
Another data set has as its system Enterobacter cloacae. Kind of data set: In vitro minimum inhibitory concentration for Enterobacter cloacae ATCC 23355. The data set is classed as functional.
Another data set concerns Escherichia coli. In words: In vitro minimum inhibitory concentration to inhibit Escherichia coli ATCC 10799. The data set is classed as functional. A digest of the protocol:
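Serial 2-fold agar dilution on Mueller Hinton medium, run alongside 1b as comparator. Inoculum adjusted to 10⁸ cfu/mL; compound range 0.007 to 16 μg/mL. Incubated 37 °C for 18 h. MIC taken as the lowest concentration preventing visible growth.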

Data set [8] concerns Enterococcus faecalis. In words: In vitro minimum inhibitory concentration for Streptococcus faecalis ATCC 10541. Format: functional. A digest of the protocol:
as §1

Data set [9] in a line: Measured ionization constant (pKa). Format: physicochemical. The settings on record: read-out: pKa1. A digest of the protocol:
(§3)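 Spectrophotometric titration at 20 ± 1 °C, 0.1 M ionic strength, pH varied with H2SO4 or NaOH made up in the compound stock. Absorbance followed at compound-specific wavelengths chosen from 200–400 nm scans. pKa1 and pKa2 taken as the inflection points of the two-step absorbance vs pH curve.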

A short description of data set [10]: Measured inonisation constant (pKa). The data set is classed as physicochemical. The settings on record: read-out: pKa2. A digest of the protocol:
as §3

In brackets after ≈: the same amount, converted by molar mass.

For the compound `O=C(O)c1cn(C2CC2)c2cc(N3CCNCC3)c(F)cc2c1=O` [CIPROFLOXACIN], the MIC with Bacillus cereus is 0.25 µg/mL (≈ 0.754 µM); against Pseudomonas aeruginosa, 0.12 µg/mL (≈ 0.362 µM); against Enterococcus faecalis [3] it was 0.5 µg/mL (≈ 1.51 µM); in [4], 0.5 µg/mL (≈ 1.51 µM); in the data set with Morganella morganii it was 0.06 µg/mL (≈ 0.181 µM); with Staphylococcus aureus, 0.25 µg/mL (≈ 0.754 µM). The MIC against Proteus vulgaris and with Bacillus subtilis was 0.06 µg/mL (≈ 0.181 µM) throughout. The figures for the ED50 with Mus musculus [1], in the data set with Mus musculus [2] and in the data set with Mus musculus [6] were 70.3 mg/kg, 45.1 mg/kg and 3 mg/kg, respectively. This compound also had an AUC in [5] of 2300 ng·h/mL.
On to `CCn1cc(C(=O)O)c(=O)c2cc(F)c(N3C[C@@H](N)[C@@H]3C)c(F)c21`, for which, in data set [7], the “Log k'” value is reported as 0.0145. Besides, the MIC against Bacillus cereus amounted to 0.25 µg/mL (≈ 0.741 µM); against Pseudomonas aeruginosa, 1 µg/mL (≈ 2.96 µM); in the data set with Klebsiella pneumoniae it was 0.015 µg/mL (≈ 0.0445 µM); in the data set on Enterobacter cloacae, 0.06 µg/mL (≈ 0.178 µM); in data set [4] it was 0.12 µg/mL (≈ 0.356 µM); against Escherichia coli it was 0.12 µg/mL (≈ 0.356 µM). Moreover, the MIC in the data set on Morganella morganii came out at 0.06 µg/mL (≈ 0.178 µM); in the data set with Enterococcus faecalis [8], 1 µg/mL (≈ 2.96 µM); against Staphylococcus aureus it was 0.25 µg/mL (≈ 0.741 µM); against Proteus vulgaris, 0.25 µg/mL (≈ 0.741 µM); against Bacillus subtilis, 0.06 µg/mL (≈ 0.178 µM). For the same compound, the figures for the ED50 in the data set on Mus musculus [1], with Mus musculus [2] and in the data set with Mus musculus [6] were 56.3 mg/kg, 5.1 mg/kg and 4 mg/kg, respectively.
Turning to `CCNC1CN(c2cc3c(cc2F)c(=O)c(C(=O)O)cn3C2CC2)C1`, the values for the pKa in [9] and in [10] were 6.48 and 8.62, respectively.
